# Reference: ChEMBL document CHEMBL4346665, “Synthesis and evaluation of tetrahydroquinolin-2(1H)-one derivatives as novel anti-pancreatic cancer agents via targeting autophagy” (Eur J Med Chem, 2019)
# The source made the active and inactive calls. The calls are words filed in the database; no cut-off is given here.
# Tests used:
# PANC-1 [1] = test: Antitumor activity against human PANC1 cells xenografted in nude mouse assessed as reduction in tumor size at 30 mg/kg, ip administered every 3 days for 4 weeks post tumor inoculation; format: functional, organism-based
# In short: (§1)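 PANC-1 xenografts in nude mice. Dosing daily at 5, 10 or 20 mg/kg/day for 30 days, or 30 mg/kg every three days for the gemcitabine reference. Tumor volume from diameters and tumor weight at end of study. Body weight monitored, kidney and liver examined. T1-weighted MRI on day 30 with Gd-DTPA contrast via tail vein. Mean ± S.D., n = 5, vs control group.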
# PANC-1 [2] = test: Antitumor activity against human PANC1 cells xenografted in nude mouse assessed as reduction in tumor weight at 30 mg/kg, ip administered every 3 days for 4 weeks post tumor inoculation; format: functional, organism-based; in short: as §1
# [3] = Toxicity in human PANC1 cells xenografted in nude mouse assessed as change in body weight at 30 mg/kg, ip administered every 3 days for 4 weeks post tumor inoculation; format: organism-based; conditions: in vivo; in short: as §1
# [4] = Toxicity in human PANC1 cells xenografted in nude mouse assessed as pathological changes in kidney at 30 mg/kg, ip administered every 3 days for 4 weeks post tumor inoculation by hematoxylin and eosin staining based assay; format: organism-based; conditions: in vivo; in short: as §1
# [5] = Toxicity in human PANC1 cells xenografted in nude mouse assessed as pathological changes in liver at 30 mg/kg, ip administered every 3 days for 4 weeks post tumor inoculation by hematoxylin and eosin staining based assay; format: organism-based; conditions: in vivo; in short: as §1
# PANC-1 [6] = test: Growth inhibition of human PANC1 cells in nutrient-deprived medium at 10 uM incubated for 24 hrs by MTT assay (reference value: 0.0 +/- 1.9%); format: functional; conditions: PANC-1, 24 h
# PANC-1 [7] = test: Growth inhibition of human PANC1 cells in nutrient-rich medium at 10 uM incubated for 24 hrs by MTT assay (reference value: 0.0 +/- 3.8%); format: functional; conditions: PANC-1, 24 h
# PANC-1 [8] = test: Growth inhibition of human PANC1 cells in nutrient-deprived medium incubated for 24 hrs by MTT assay; format: functional, cell-based; conditions: PANC-1, 24 h
# [9] = Cytotoxicity against mouse NCTC-1469 cells up to 20 uM incubated for 24 hrs by MTT assay; format: cell-based
# PANC-1 [10] = test: Inhibition of colony formation in human PANC1 cells in nutrient-deprived medium treated for 24 hrs followed by compound washout and subsequent incubation for 14 days by crystal violet staining based assay; format: functional, cell-based
# In short: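 Clonogenic assay of PANC-1 under NDC across several concentrations. Surviving colonies counted, mean ± S.D., n = 3.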
# PANC-1 [11] = test: Induction of apoptosis in human PANC1 cells in nutrient-deprived medium assessed as live cells at 5 uM incubated for 24 hrs by Annexin V-FITC/PI double staining based flow cytometric analysis (reference value: 85.75 to 96.8%); format: functional
# In short: (§2)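 PANC-1 cells under NDC exposed 24 h at 5.0, 10.0 or 20.0 µM. Annexin V-FITC/PI double staining, flow cytometric quantification of live, early apoptotic, late apoptotic and necrotic fractions. Arctigenin as positive control.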
# PANC-1 [12] = test: Induction of apoptosis in human PANC1 cells in nutrient-deprived medium assessed as early apoptotic cells at 5 uM incubated for 24 hrs by Annexin V-FITC/PI double staining based flow cytometric analysis (reference value: 0.22 to 14.25%); format: functional; in short: as §2
# PANC-1 [13] = test: Induction of apoptosis in human PANC1 cells in nutrient-deprived medium assessed as late apoptotic cells at 5 uM incubated for 24 hrs by Annexin V-FITC/PI double staining based flow cytometric analysis (reference value: 0 to 0.9%); format: functional; in short: as §2
# PANC-1 [14] = test: Induction of apoptosis in human PANC1 cells in nutrient-deprived medium assessed as necrotic cells at 5 uM incubated for 24 hrs by Annexin V-FITC/PI double staining based flow cytometric analysis (reference value: 0 to 2.8%); format: functional; in short: as §2
# PANC-1 [15] = test: Induction of apoptosis in human PANC1 cells in nutrient-deprived medium assessed as live cells at 10 uM incubated for 24 hrs by Annexin V-FITC/PI double staining based flow cytometric analysis (reference value: 85.75 to 96.8%); format: functional; in short: as §2
# PANC-1 [16] = test: Induction of apoptosis in human PANC1 cells in nutrient-deprived medium assessed as early apoptotic cells at 10 uM incubated for 24 hrs by Annexin V-FITC/PI double staining based flow cytometric analysis (reference value: 0.22 to 14.25%); format: functional; in short: as §2
# PANC-1 [17] = test: Induction of apoptosis in human PANC1 cells in nutrient-deprived medium assessed as late apoptotic cells at 10 uM incubated for 24 hrs by Annexin V-FITC/PI double staining based flow cytometric analysis (reference value: 0 to 0.9%); format: functional; in short: as §2
# PANC-1 [18] = test: Induction of apoptosis in human PANC1 cells in nutrient-deprived medium assessed as necrotic cells at 10 uM incubated for 24 hrs by Annexin V-FITC/PI double staining based flow cytometric analysis (reference value: 0 to 2.8%); format: functional; in short: as §2
# PANC-1 [19] = test: Induction of apoptosis in human PANC1 cells in nutrient-deprived medium assessed as live cells at 20 uM incubated for 24 hrs by Annexin V-FITC/PI double staining based flow cytometric analysis (reference value: 85.75 to 96.8%); format: functional; in short: as §2
# PANC-1 [20] = test: Induction of apoptosis in human PANC1 cells in nutrient-deprived medium assessed as early apoptotic cells at 20 uM incubated for 24 hrs by Annexin V-FITC/PI double staining based flow cytometric analysis (reference value: 0.22 to 14.25%); format: functional; in short: as §2
# PANC-1 [21] = test: Induction of apoptosis in human PANC1 cells in nutrient-deprived medium assessed as late apoptotic cells at 20 uM incubated for 24 hrs by Annexin V-FITC/PI double staining based flow cytometric analysis (reference value: 0 to 0.9%); format: functional; in short: as §2
# PANC-1 [22] = test: Induction of apoptosis in human PANC1 cells in nutrient-deprived medium assessed as necrotic cells at 20 uM incubated for 24 hrs by Annexin V-FITC/PI double staining based flow cytometric analysis (reference value: 0 to 2.8%); format: functional; in short: as §2
# PANC-1 [23] = test: Induction of apoptosis in human PANC1 cells in nutrient-deprived medium incubated for 24 hrs by Annexin V-FITC/PI double staining based flow cytometric analysis; format: functional, cell-based; in short: as §2
# PANC-1 [24] = test: Antitumor activity against human PANC1 cells xenografted in nude mouse assessed as reduction in tumor size at 20 mg/kg, ip administered daily for 4 weeks post tumor inoculation and observed on day 9; format: functional; in short: as §1
# PANC-1 [25] = test: Antitumor activity against human PANC1 cells xenografted in ip dosed nude mouse assessed as reduction in tumor size administered daily for 4 weeks post tumor inoculation and observed on day 21 to 30; format: functional, organism-based; in short: as §1
# [26] = Toxicity in human PANC1 cells xenografted in nude mouse assessed as mortality at 5 to 20 mg/kg, ip administered daily for 4 weeks post tumor inoculation; format: organism-based; conditions: in vivo, 672 h
# In short: (§3)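 PANC-1 xenografts in nude mice, 5 per group. Daily injections of 5, 10 or 20 mg/kg for 30 days. Gemcitabine reference arm dosed at 30 mg/kg every three days, compared with untreated controls. Body weight tracked through dosing and deaths recorded. Tumour diameters measured over time and tumours weighed at endpoint. Kidneys and liver examined for lesions.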
# [27] = Toxicity in human PANC1 cells xenografted in nude mouse assessed as pathological changes in liver at 20 mg/kg, ip administered daily for 4 weeks post tumor inoculation by hematoxylin and eosin staining based assay; format: organism-based; conditions: in vivo, 672 h; in short: as §1
# [28] = Toxicity in human PANC1 cells xenografted in nude mouse assessed as pathological changes in kidney at 20 mg/kg, ip administered daily for 4 weeks post tumor inoculation by hematoxylin and eosin staining based assay; format: organism-based; conditions: in vivo, 672 h; in short: as §1
# [29] = Toxicity in human PANC1 cells xenografted in nude mouse assessed as change in body weight at 5 to 20 mg/kg, ip administered daily for 4 weeks post tumor inoculation; format: organism-based; conditions: in vivo, 672 h; in short: as §3
# PANC-1 [30] = test: Antitumor activity against human PANC1 cells xenografted in nude mouse assessed as reduction in tumor size at 5 to 20 mg/kg, ip administered daily for 4 weeks post tumor inoculation by Gd-DTPA based T1 weighted MRI analysis; format: functional, organism-based; in short: as §1
# PANC-1 [31] = test: Induction of autophagy in human PANC1 cells in nutrient-deprived medium assessed as reduction in percentage area of LC3 at 10 uM incubated for 24 hrs by DAPI staining based confocal microscopic analysis; format: functional, cell-based
# In short: (§4)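 LC3-transfected PANC-1 cells under NNC, NDC, or NDC plus 10 µM compound. Cells co-labeled for LC3B and DAPI and imaged by confocal microscopy. LC3 puncta number, percentage area and mean intensity quantified.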
# PANC-1 [32] = test: Induction of autophagy in human PANC1 cells in nutrient-deprived medium assessed as reduction in mean intensity of LC3 at 10 uM incubated for 24 hrs by DAPI staining based confocal microscopic analysis; format: functional, cell-based; in short: as §4
# PANC-1 [33] = test: Antitumor activity against human PANC1 cells xenografted in nude mouse assessed as reduction in tumor size at 20 mg/kg, ip administered daily for 4 weeks post tumor inoculation and observed on day 6; format: functional, organism-based; in short: as §1
# PANC-1 [34] = test: Antitumor activity against human PANC1 cells xenografted in nude mouse assessed as reduction in tumor weight at 20 mg/kg, ip administered daily for 4 weeks post tumor inoculation; format: functional, organism-based; in short: as §1
# PANC-1 [35] = test: Inhibition of autophagy in human PANC1 cells in nutrient-deprived medium assessed as accumulation of SQSTM1 protein at 10 uM incubated for 1 to 6 hrs by Western blot analysis
# PANC-1 [36] = test: Inhibition of autophagy in human PANC1 cells in nutrient-deprived medium assessed as reduction in LC3-2 expression level at 10 uM incubated for 1 to 6 hrs by Western blot analysis
smiles,measurement,setting,value
Nc1ccn([C@@H]2O[C@H](CO)[C@@H](O)C2(F)F)c(=O)n1 [GEMCITABINE],Activity,PANC-1 [1],Active
same,Activity,PANC-1 [2],Active
same,Activity,[3],Non-Toxic
same,Activity,[4],Non-Toxic
same,Activity,[5],Non-Toxic
CC(C)=CCC/C(C)=C/CC1Cc2c(OCCCNC(=O)c3cccs3)cc(=O)n(CCCO)c2CC1(C)C (stereo unspecified),inhibition at 10 µM,PANC-1 [6],72.8%
same,inhibition at 10 µM,PANC-1 [7],11.5%
same,IC50,PANC-1 [8],4.9 µM
same,Activity,[9],Non-Toxic
same,inhibition,PANC-1 [10],Dose-dependent effect
same,Activity,PANC-1 [11],38.56%
same,Activity,PANC-1 [12],35.35%
same,Activity,PANC-1 [13],26%
same,Activity,PANC-1 [14],0.09%
same,Activity,PANC-1 [15],20.25%
same,Activity,PANC-1 [16],41.58%
same,Activity,PANC-1 [17],38.03%
same,Activity,PANC-1 [18],0.14%
same,Activity,PANC-1 [19],1.56%
same,Activity,PANC-1 [20],2.34%
same,Activity,PANC-1 [21],91.74%
same,Activity,PANC-1 [22],4.36%
same,Activity,PANC-1 [23],Dose-dependent effect
same,Activity,PANC-1 [24],71.25 mm3
same,Activity,PANC-1 [25],Dose-dependent effect
same,Activity,[26],Non-Toxic
same,Activity,[27],Non-Toxic
same,Activity,[28],Non-Toxic
same,Activity,[29],Non-Toxic
same,Activity,PANC-1 [30],Active
same,Activity,PANC-1 [31],Active
same,Activity,PANC-1 [32],Active
same,Activity,PANC-1 [33],inactive
same,Activity,PANC-1 [34],Active
same,Activity,PANC-1 [35],Active
same,Activity,PANC-1 [36],Active
